Data reported in ChEMBL document CHEMBL4229410, “Facile construction of fused benzimidazole-isoquinolinones that induce cell-cycle arrest and apoptosis in colorectal cancer cells” (Bioorg Med Chem, 2018).
Calls of active or inactive are those of the source. No cut-off for these calls is given here.

What was measured:
[1] = target: Epidermal growth factor receptor (Homo sapiens, UniProt P00533, L858R); experiment: Binding affinity to partial length human EGFR (R669 to V1011 residues) L858R mutant expressed in bacterial expression system by KINOMEscan assay
[2] = target: Rho-associated protein kinase 2 (Homo sapiens, UniProt O75116); experiment: Inhibition of human ROCK2 (M1 to T431 residues) expressed in mammalian expression system assessed as residual activity at 5 uM by KINOMEscan assay relative to control
[3] = target: Mitogen-activated protein kinase kinase kinase 9 (Homo sapiens, UniProt P80192); experiment: Inhibition of human MLK1 (V88 to W426 residues) expressed in bacterial expression system assessed as residual activity at 5 uM by KINOMEscan assay relative to control
[4] = target: Cyclin-dependent kinase 3 (Homo sapiens, UniProt Q00526); experiment: Binding affinity to full length human CDK3 (M1 to H305 residues) expressed in bacterial expression system by KINOMEscan assay
Homo sapiens [5] = species on record: Homo sapiens; experiment: Inhibition of PI3K in human SW620 cells assessed as reduction in AKT phosphorylation at T308 residue up to 75 uM after 48 hrs by Western blot analysis; assay type: cell-based
[6] = target: Phosphatidylinositol 4,5-bisphosphate 3-kinase catalytic subunit alpha isoform (Homo sapiens, UniProt P42336); experiment: Inhibition of human PIK3CA (R108 to N1068 residues) expressed in mammalian expression system assessed as residual activity at 5 uM by KINOMEscan assay relative to control
[7] = target: Protein kinase C epsilon type (Homo sapiens) (UniProt Q02156); experiment: Inhibition of human PRKCE (A378 to P737 residues) expressed in mammalian expression system assessed as residual activity at 5 uM by KINOMEscan assay relative to control
HT-29 [8] = experiment: Inhibition of PI3K in human HT-29 cells assessed as reduction in AKT phosphorylation at S473 residue up to 75 uM after 48 hrs by Western blot analysis; assay type: cell-based
HT-29 [9] = experiment: Induction of apoptosis in human HT-29 cells assessed as late apoptotic cells at 25 uM after 48 hrs by Annexin-V-FITC/propidium iodide staining based flow cytometry (reference value: 4.1%); assay type: functional
Focal adhesion kinase 1 = Focal adhesion kinase 1 (Homo sapiens, UniProt Q05397); experiment: Inhibition of human FAK (D402 to R696 residues) expressed in bacterial expression system assessed as residual activity at 5 uM by KINOMEscan assay relative to control
[10] = target: Serine/threonine-protein kinase PAK 1 (Homo sapiens, UniProt Q13153); experiment: Binding affinity to human PAK1 (S149 to H545 residues) expressed in bacterial expression system by KINOMEscan assay
SW-620 [11] = experiment: Induction of apoptosis in human SW620 cells assessed as live cells at 75 uM after 48 hrs by Annexin-V-FITC/propidium iodide staining based flow cytometry (reference value: 97.5%); assay type: functional
[12] = target: Serine/threonine-protein kinase pim-3 (Homo sapiens, UniProt Q86V86); experiment: Inhibition of human PIM3 (G16 to A317 residues) expressed in bacterial expression system assessed as residual activity at 5 uM by KINOMEscan assay relative to control
[13] = target: Glycogen synthase kinase-3 beta (Homo sapiens, UniProt P49841); experiment: Binding affinity to full length human GSK3B (M1 to T433 residues) expressed in mammalian expression system by KINOMEscan assay
SW-620 [14] = experiment: Effect on total 4EBP1 expression in human SW620 cells up to 75 uM after 48 hrs by Western blot analysis; assay type: ADME, cell-based; settings: sw-620, 48 h
Outline: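 HT29 or SW620 cells were treated at 0, 25, 50 and 75 μM for 48 h and lysed in RIPA with protease and phosphatase inhibitors. Protein was quantified by BCA. 50 μg lysate was run on 8–15% SDS-PAGE and transferred to PVDF. Blocking was 5% BSA/TBST for 2 h; primary antibodies were applied overnight at 4 °C, then HRP secondary 1 h at room temperature.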

Aurora kinase B = Aurora kinase B (Homo sapiens, UniProt Q96GD4); experiment: Binding affinity to human AURKB (D25 to A303 residues) expressed in mammalian expression system by KINOMEscan assay
[15] = target: Phosphatidylinositol 4-phosphate 3-kinase C2 domain-containing subunit beta (Homo sapiens, UniProt O00750); experiment: Inhibition of human PIK3C2B (M1 to L1634 residues) expressed in mammalian expression system assessed as residual activity at 5 uM by KINOMEscan assay relative to control
Homo sapiens [16] = species on record: Homo sapiens; experiment: Inhibition of PI3K in human SW620 cells assessed as reduction in AKT phosphorylation at S473 residue up to 75 uM after 48 hrs by Western blot analysis; assay type: cell-based
[17] = target: cAMP-dependent protein kinase catalytic subunit alpha (Homo sapiens, UniProt P17612); experiment: Binding affinity to human PKACalpha (G10 to F351 residues) expressed in bacterial expression system by KINOMEscan assay
[18] = target: Mast/stem cell growth factor receptor Kit (Homo sapiens, UniProt P10721); experiment: Inhibition of human KIT (I571 to D952 residues) expressed in bacterial expression system assessed as residual activity at 5 uM by KINOMEscan assay relative to control
SW-620 [19] = experiment: Induction of apoptosis in human SW620 cells assessed as live cells at 50 uM after 48 hrs by Annexin-V-FITC/propidium iodide staining based flow cytometry (reference value: 97.5%); assay type: functional
SW-620 [20] = experiment: Induction of apoptosis in human SW620 cells assessed as necrotic cells at 25 uM after 48 hrs by Annexin-V-FITC/propidium iodide staining based flow cytometry (reference value: 0.9%); assay type: functional
[21] = target: Dual specificity mitogen-activated protein kinase kinase 2 (Homo sapiens, UniProt P36507); experiment: Inhibition of full length human MEK2 (M1 to V400 residues) expressed in mammalian expression system assessed as residual activity at 5 uM by KINOMEscan assay relative to control
[22] = target: Fibroblast growth factor receptor 3 (Homo sapiens, UniProt P22607); experiment: Binding affinity to partial length human FGFR3 (R442 to S771 residues) expressed in bacterial expression system by KINOMEscan assay
HT-29 [23] = experiment: Cell cycle arrest in human HT-29 cells assessed as accumulation at G1-phase at 50 uM after 48 hrs by propidium iodide staining based flow cytometry (reference value: 41.86%); assay type: functional
[24] = target: Cyclin-dependent kinase 2 (Homo sapiens, UniProt P24941); experiment: Binding affinity to full length human CDK2 (M1 to L298 residues) expressed in bacterial expression system by KINOMEscan assay
SRSF protein kinase 3 = SRSF protein kinase 3 (Homo sapiens, UniProt Q9UPE1); experiment: Inhibition of human SRPK3 (P41 to P567 residues) expressed in bacterial expression system assessed as residual activity at 5 uM by KINOMEscan assay relative to control
[25] = target: Non-receptor tyrosine-protein kinase TYK2 (Homo sapiens, UniProt P29597); experiment: Binding affinity to human TYK2 JH1 catalytic domain (V877 to C1187 residues) expressed in mammalian expression system by KINOMEscan assay
Non-receptor tyrosine-protein kinase TYK2, sequence (P29597 whole entry, the tested form may be a part): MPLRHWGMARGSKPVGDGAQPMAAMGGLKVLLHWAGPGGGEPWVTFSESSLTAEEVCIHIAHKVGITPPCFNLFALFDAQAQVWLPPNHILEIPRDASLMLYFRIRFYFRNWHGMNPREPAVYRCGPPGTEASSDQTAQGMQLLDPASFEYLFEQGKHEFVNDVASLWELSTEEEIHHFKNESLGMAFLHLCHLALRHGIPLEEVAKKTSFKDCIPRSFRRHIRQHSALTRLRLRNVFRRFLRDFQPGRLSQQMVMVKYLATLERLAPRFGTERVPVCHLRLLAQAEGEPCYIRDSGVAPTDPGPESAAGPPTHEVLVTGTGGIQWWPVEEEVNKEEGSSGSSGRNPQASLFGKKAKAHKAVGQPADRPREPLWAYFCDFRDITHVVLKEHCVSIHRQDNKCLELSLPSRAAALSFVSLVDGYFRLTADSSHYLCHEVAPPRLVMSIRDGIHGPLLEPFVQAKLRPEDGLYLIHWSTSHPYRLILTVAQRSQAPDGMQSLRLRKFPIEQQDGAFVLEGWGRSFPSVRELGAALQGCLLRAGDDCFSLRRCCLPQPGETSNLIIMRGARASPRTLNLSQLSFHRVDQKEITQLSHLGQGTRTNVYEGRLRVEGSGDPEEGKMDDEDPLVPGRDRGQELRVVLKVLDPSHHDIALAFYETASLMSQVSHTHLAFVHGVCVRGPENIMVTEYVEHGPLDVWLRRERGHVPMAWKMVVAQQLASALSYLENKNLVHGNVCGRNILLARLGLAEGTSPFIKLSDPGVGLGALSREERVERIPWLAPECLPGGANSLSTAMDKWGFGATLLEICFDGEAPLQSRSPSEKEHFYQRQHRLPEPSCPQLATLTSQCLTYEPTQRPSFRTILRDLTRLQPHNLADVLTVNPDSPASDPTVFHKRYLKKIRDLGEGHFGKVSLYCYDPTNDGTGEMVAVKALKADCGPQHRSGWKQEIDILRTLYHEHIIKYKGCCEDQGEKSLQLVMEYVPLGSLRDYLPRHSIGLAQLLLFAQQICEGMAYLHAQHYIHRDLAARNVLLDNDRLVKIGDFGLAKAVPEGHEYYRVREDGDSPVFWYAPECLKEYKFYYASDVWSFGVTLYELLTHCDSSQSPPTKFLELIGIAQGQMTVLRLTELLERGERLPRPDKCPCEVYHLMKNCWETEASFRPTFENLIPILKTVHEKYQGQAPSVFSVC

Serine/threonine-protein kinase PAK 1, sequence (Q13153 whole entry, the tested form may be a part): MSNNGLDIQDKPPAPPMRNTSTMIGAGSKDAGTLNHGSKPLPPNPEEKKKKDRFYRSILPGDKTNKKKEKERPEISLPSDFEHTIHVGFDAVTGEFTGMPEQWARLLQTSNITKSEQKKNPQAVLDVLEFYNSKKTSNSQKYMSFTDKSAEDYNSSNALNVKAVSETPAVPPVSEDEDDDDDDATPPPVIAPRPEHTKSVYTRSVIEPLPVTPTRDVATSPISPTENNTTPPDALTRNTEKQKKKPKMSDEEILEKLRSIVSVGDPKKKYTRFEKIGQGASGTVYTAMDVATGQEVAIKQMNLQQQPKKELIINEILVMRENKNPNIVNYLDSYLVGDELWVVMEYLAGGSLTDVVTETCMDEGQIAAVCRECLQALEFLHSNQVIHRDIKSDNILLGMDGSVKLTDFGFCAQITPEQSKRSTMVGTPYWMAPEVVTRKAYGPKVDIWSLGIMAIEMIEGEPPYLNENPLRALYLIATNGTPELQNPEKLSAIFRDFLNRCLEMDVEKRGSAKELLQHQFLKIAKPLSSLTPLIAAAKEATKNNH
Aurora kinase B, sequence (Q96GD4 whole entry, the tested form may be a part): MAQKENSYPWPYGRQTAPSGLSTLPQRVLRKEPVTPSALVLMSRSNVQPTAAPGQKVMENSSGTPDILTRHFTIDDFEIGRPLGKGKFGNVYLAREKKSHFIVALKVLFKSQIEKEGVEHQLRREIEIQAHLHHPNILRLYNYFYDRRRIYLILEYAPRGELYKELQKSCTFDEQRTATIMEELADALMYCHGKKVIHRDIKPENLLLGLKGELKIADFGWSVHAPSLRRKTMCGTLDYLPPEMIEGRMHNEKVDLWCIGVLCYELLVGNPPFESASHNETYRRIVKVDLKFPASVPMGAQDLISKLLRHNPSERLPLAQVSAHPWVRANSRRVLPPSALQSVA
Dual specificity mitogen-activated protein kinase kinase 2, sequence (P36507 whole entry, the tested form may be a part): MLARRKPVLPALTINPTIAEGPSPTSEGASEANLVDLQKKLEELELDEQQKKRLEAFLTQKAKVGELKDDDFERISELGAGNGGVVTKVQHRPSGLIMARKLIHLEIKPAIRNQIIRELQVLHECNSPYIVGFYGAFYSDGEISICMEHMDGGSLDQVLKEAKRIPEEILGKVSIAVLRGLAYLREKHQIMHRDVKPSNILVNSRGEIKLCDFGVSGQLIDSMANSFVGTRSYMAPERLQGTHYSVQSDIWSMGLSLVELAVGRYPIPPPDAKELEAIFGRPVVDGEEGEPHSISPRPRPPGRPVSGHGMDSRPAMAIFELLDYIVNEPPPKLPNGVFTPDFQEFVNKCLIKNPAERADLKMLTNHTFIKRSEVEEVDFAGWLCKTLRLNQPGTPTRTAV
Glycogen synthase kinase-3 beta, sequence (P49841 whole entry, the tested form may be a part): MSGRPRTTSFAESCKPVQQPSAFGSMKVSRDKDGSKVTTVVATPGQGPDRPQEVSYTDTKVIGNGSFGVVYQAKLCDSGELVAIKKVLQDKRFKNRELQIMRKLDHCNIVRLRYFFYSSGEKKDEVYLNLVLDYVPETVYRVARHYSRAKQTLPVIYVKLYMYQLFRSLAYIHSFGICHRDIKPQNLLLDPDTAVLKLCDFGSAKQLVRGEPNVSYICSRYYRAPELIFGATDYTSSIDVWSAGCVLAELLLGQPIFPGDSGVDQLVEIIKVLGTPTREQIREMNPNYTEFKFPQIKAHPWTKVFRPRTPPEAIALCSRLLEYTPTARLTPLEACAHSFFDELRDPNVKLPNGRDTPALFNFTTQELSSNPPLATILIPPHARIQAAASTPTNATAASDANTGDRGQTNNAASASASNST
SRSF protein kinase 3, sequence (Q9UPE1 whole entry, the tested form may be a part): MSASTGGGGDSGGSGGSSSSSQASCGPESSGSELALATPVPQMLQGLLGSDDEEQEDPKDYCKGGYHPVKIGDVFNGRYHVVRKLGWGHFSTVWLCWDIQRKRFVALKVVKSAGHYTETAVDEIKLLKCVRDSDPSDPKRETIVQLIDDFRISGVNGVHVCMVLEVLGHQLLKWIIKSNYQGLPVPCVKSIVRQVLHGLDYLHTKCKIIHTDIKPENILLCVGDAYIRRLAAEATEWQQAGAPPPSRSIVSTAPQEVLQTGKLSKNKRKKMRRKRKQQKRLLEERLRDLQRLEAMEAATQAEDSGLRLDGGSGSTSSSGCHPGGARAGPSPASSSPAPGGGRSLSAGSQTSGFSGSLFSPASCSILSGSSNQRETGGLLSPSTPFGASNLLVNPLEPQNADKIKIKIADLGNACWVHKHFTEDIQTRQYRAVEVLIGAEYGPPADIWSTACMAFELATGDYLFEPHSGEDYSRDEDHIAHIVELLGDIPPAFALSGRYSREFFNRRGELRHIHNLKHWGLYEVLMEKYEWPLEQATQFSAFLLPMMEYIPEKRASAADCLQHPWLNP
Mast/stem cell growth factor receptor Kit, sequence (P10721 whole entry, the tested form may be a part): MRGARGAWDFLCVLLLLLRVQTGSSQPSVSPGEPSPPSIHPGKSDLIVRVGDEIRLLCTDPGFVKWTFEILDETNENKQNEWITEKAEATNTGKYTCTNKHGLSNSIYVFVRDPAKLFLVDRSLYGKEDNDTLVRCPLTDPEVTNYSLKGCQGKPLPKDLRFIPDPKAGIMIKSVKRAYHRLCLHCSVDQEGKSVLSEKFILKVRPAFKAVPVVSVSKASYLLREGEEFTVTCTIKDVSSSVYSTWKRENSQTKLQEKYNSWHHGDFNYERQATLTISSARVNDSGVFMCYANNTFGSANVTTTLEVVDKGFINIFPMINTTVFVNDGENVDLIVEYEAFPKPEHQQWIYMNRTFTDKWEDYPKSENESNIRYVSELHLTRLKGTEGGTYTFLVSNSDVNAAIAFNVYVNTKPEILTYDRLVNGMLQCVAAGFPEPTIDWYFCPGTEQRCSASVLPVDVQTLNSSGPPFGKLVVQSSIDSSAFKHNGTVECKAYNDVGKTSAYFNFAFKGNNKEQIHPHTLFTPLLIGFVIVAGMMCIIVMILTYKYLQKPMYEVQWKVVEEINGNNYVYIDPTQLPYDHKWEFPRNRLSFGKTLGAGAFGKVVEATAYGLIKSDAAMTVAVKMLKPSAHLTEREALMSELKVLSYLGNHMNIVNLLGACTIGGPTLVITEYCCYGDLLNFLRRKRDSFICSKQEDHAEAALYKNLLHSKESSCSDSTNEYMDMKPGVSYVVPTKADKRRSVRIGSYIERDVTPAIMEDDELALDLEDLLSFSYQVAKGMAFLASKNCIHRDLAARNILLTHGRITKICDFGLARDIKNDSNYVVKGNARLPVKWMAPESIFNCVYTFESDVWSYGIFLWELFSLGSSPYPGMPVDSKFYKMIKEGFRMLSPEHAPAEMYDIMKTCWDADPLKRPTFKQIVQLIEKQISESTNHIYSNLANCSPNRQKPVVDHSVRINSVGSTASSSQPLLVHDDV
Cyclin-dependent kinase 3, sequence (Q00526 whole entry, the tested form may be a part): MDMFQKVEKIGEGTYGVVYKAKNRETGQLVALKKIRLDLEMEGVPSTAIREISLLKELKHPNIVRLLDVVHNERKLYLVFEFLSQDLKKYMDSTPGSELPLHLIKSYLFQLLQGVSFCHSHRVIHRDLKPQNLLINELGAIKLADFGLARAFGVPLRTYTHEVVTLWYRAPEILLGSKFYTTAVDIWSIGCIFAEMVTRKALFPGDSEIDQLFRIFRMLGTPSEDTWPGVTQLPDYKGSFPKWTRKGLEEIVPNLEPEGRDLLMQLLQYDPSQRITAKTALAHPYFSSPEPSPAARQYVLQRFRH

Which results are given for `CC(C)CN(C(=O)c1cccnc1)c1c2ccccc2c(=O)n2c1[nH]c1ccccc12`?
Kd [1]: ≥ 5 µM; Activity [2]: 80%; Activity [3]: 84%; Kd [4]: ≥ 5 µM; inhibition (Homo sapiens [5]): Active; Activity [6]: 100%; Activity [7]: 100%; inhibition (HT-29 [8]): Active; Activity (HT-29 [9]): 8%; Activity (Focal adhesion kinase 1): 100%; Kd [10]: ≥ 5 µM; Activity (SW-620 [11]): 76.7%; Activity [12]: 100%; Kd [13]: ≥ 5 µM; Activity (SW-620 [14]): Non-Toxic; Kd (Aurora kinase B): ≥ 5 µM; Activity [15]: 97%; inhibition (Homo sapiens [16]): Active; Kd [17]: ≥ 5 µM; Activity [18]: 93%; Activity (SW-620 [19]): 81.7%; Activity (SW-620 [20]): 3.1%; Activity [21]: 82%; Kd [22]: ≥ 5 µM; Activity (HT-29 [23]): 42.2%; Kd [24]: ≥ 5 µM; Activity (SRSF protein kinase 3): 98%; Kd [25]: ≥ 5 µM
